These results are taken from article PMC6392825 (ChemistryOpen, 2019).

Molecules are shown by their SMILES. Values after ≈ are worked out from the molar mass of the structure shown.

Data set [1] has as its system HepG2. The experiment in a line: Intracellular ROS assay. Format: cell-based. The note with it: for change of intracellular ROS in words: HepG2, vs untreated control, 10 and 1 μM; for activity at 1 µM / activity at 10 µM: Homo sapiens, HepG2, read-out: Intracellular ROS, percentage compared to the untreated control cells (ROS/SRB). The gist of the method: (§1)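 Cells seeded at 20000/well and grown 24 h at 37 °C, 10% CO2, then treated with test compound at 10 and 1 μM in serum-free medium. NAC and doxorubicin served as controls. After a PBS wash, cells were loaded with 20 μM DCFH-DA for 30 min, washed, and held 1 h in phenol red-free DMEM. Fluorescence read at ex 485/em 535 nm and normalized to SRB in the same well. Reported as % of untreated control, n ≥ 3, two-tailed t-test with unequal variances.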

In data set [2] the test system is HT‐29. The experiment in a line: Intracellular ROS assay. Format: cell-based. The note with it: Homo sapiens, HT-29, read-out: Intracellular ROS, percentage compared to the untreated control cells (ROS/SRB). The gist of the method:
as §1

Data set [3] has as its system EA.hy926. The experiment in a line: Intracellular ROS assay. Format: cell-based. The note with it: Homo sapiens, EA.hy 926, read-out: Intracellular ROS, percentage compared to the untreated control cells (ROS/SRB). A digest of the protocol:
as §1

Data set [4] has as its system HepG2, HT‐29, Caco‐2 and EA.hy926. The experiment in a line: Antiproliferative activity, MTT and SRB assays taken together. It counts as cell-based.
The nature of data set [5]: Chemical antioxidant capacity, FRAP assay.
Data set [6] relates to Caco‐2. The data set can be described thus: Intracellular ROS assay. It counts as cell-based. The settings on record: Homo sapiens, Caco-2, read-out: Intracellular ROS, percentage compared to the untreated control cells (ROS/SRB). A digest of the protocol: as §1
In data set [7] the test system is EA.hy926. The data set can be described thus: Cell growth inhibition, protein content. It counts as cell-based. The settings on record: Homo sapiens, EA.hy 926, 72 h, read-out: IC50 SRB. The gist of the method:
(§2)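 Cell lines from ATCC, grown in DMEM+glutamax with 1% NEAA, 1% P/S and 10% FBS at 37 °C, 10% CO2. Seeded at 20000 cells/well for 24 h, then exposed to test compound (25 mM DMSO stock) for three days. Fixed with cold TCA for 1 h at 4 °C, stained 30 min with 0.4% SRB in 1% acetic acid, dissolved in 10 mM Tris, A490. Triplicate; IC50 given as mean ± SD combined with MTT data (n ≥ 3).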

The test system of data set [8] is HepG2. The experiment in a line: Cell growth inhibition, protein content. It counts as cell-based. The note with it: Homo sapiens, HepG2, 72 h, read-out: IC50 SRB. A digest of the protocol:
as §2

The subject of data set [9] is HepG2. The data set can be described thus: Cytotoxicity, mitochondrial activity. Format: cell-based. The note with it: Homo sapiens, HepG2, 72 h, read-out: IC50 MTT. The gist of the method:
(§3)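 Seeded at 20000 cells/well in DMEM and grown 24 h at 37 °C, 10% CO2. Medium was then replaced with serum-free medium holding test compound (25 mM DMSO stock) at various concentrations for 72 h, in triplicate; doxorubicin was the positive control. MTT (5 mg/mL stock in PBS) added for 2 h, formazan dissolved in DMSO, A570. IC50 derived from % surviving cells, reported as mean ± SD combined with SRB data.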

The test system of data set [10] is EA.hy926. The experiment in a line: Cytotoxicity, mitochondrial activity. Format: cell-based. The settings on record: Homo sapiens, EA.hy 926, 72 h, read-out: IC50 MTT. A digest of the protocol:
as §3

The nature of data set [11]: Water solubility, shake flask method, 0.1 M phosphate buffer pH 6.8. It counts as physicochemical. The settings on record: 37 °C, pH 6.8, aqueous buffer, thermodynamic from solid.
For data set [12], the system named is Caco‐2. The data set can be described thus: Cytotoxicity, mitochondrial activity. Format: cell-based. The settings on record: Homo sapiens, Caco-2, 72 h, read-out: IC50 MTT. The gist of the method:
as §3

The test system of data set [13] is HT‐29. The data set can be described thus: Cytotoxicity, mitochondrial activity. It counts as cell-based. The note with it: Homo sapiens, HT-29, 72 h, read-out: IC50 MTT. A digest of the protocol: as §3
Data set [14] relates to Caco‐2. The data set can be described thus: Cell growth inhibition, protein content. Format: cell-based. The settings on record: Homo sapiens, Caco-2, 72 h, read-out: IC50 SRB. A digest of the protocol: as §2
Data set [15] deals with HT‐29. The data set can be described thus: Cell growth inhibition, protein content. Format: cell-based. The settings on record: Homo sapiens, HT-29, 72 h, read-out: IC50 SRB. A digest of the protocol: as §2

On to `COc1cc(/C=C/C(=O)/C=C(O)/C=C/c2ccncc2)ccc1O` [3 c, (1E,4Z,6E)‐5‐Hydroxy‐1‐(4‐hydroxy‐3‐methoxyphenyl)‐7‐(pyridin‐4‐yl)hepta‐1,4,6‐triene‐3‐one], for which the “change of intracellular ROS in words” value with HepG2 [1] is “significantly increased ROS production”. In addition, the activity at 1 µM came out at 104 ± 13.1% in the data set with HepG2 [1], 93.4 ± 6.4% in the data set on HT‐29 [2], 100 ± 6.9% in the data set on EA.hy926 [3] and 89.8 ± 3.6% in the data set with Caco‐2 [6]. The activity at 10 µM in the data set with HepG2 [1] turned out to be 128 ± 4.4%; with HT‐29 [2], 99.8 ± 11.4%; with EA.hy926 [3], 95.7 ± 3.5%; with Caco‐2 [6], 99.7 ± 1%. The “antiproliferative activity / cell growth inhibition in words” value in [4] is listed as “comparable activity to the commercial doxorubicin drug”. For the same compound, the “FRAP (Trolox equivalent per μM)” value in data set [5] turned out to be 0.56 Trolox equivalent per μM. The “FRAP (curcumin equivalent per μM)” value in data set [5] is on record as 0.54 curcumin equivalent per μM. For the same compound, in data set [5], the “antioxidant activity in words, FRAP” value is on record as “comparable to ascorbic acid”. Also, the concentration for half-maximal inhibition (IC50) – broadly, the concentration at which inhibition is half-maximal – in the data set on EA.hy926 [7] is 3.7 ± 0.2 µM; with HepG2 [8], 9.8 ± 0.6 µM; in the data set with HepG2 [9], 3.2 ± 0.8 µM; with EA.hy926 [10], 6.1 ± 0.1 µM; in the data set on Caco‐2 [12], 7.1 ± 0.4 µM; with HT‐29 [13], 4.9 ± 0.3 µM. Also, the IC50 in the data set with Caco‐2 [14] turned out to be 12 ± 0.7 µM; with HT‐29 [15] it was 48.8 ± 1.8 µM. Besides, the solubility – broadly, the concentration that dissolves in the medium under given conditions – at 90 min in [11] came out at 9 ± 0.6 µM (≈ 2.91 µg/mL). Moreover, the concentration in solution in data set [11] (solubility at 24 h) came to 12.8 ± 1.1 µM (≈ 4.14 µg/mL).
`COc1cc(/C=C/c2cc(/C=C/c3cccc4cnccc34)[nH]n2)ccc1O` [4 c, 2‐Methoxy‐4‐{(E)‐2‐[5‐((E)‐2‐(isoquinolin‐5‐yl)vinyl)‐1H‐pyrazol‐3‐yl]vinyl}phenol]: the “change of intracellular ROS in words” value in the data set with HepG2 [1] was “significantly decreased ROS signal”. The activity at 1 µM was 74.7 ± 2.9% in the data set with HepG2 [1], 94.4 ± 3.4% in the data set on HT‐29 [2], 89.9 ± 2.5% in the data set on EA.hy926 [3] and 108 ± 18.6% in the data set on Caco‐2 [6]. Further, the activity at 10 µM in the data set on HepG2 [1] amounted to 88 ± 10.6%; in the data set with HT‐29 [2], 86.4 ± 8.2%; with EA.hy926 [3], 99.2 ± 5%; in the data set on Caco‐2 [6], 102 ± 17.3%. Also, the “antiproliferative activity / cell growth inhibition in words” value in data set [4] is recorded as “comparable activity to the commercial doxorubicin drug”. Also, the “FRAP (Trolox equivalent per μM)” value in data set [5] is listed as 0.15 Trolox equivalent per μM. In addition, in data set [5], the “FRAP (curcumin equivalent per μM)” value was 0.14 curcumin equivalent per μM. Besides, the half-maximal inhibitory concentration (IC50) in the data set on EA.hy926 [7] is over 75 µM; with HepG2 [8], 28.3 ± 4.7 µM; in the data set on HepG2 [9], 6.7 ± 0.4 µM; in the data set with EA.hy926 [10], 38.8 ± 0.4 µM; with Caco‐2 [12], 58.7 ± 2 µM; in the data set with HT‐29 [13], 37.7 ± 1.3 µM. Besides, the values for the IC50 with Caco‐2 [14] and with HT‐29 [15] were 60.3 ± 3.5 µM and over 75 µM, respectively. In data set [11], the concentration in solution (solubility at 90 min) was 6.4 ± 0.2 µM (≈ 2.36 µg/mL). For the same compound, the concentration in solution in [11] (solubility at 24 h) came to 7 ± 0.2 µM (≈ 2.59 µg/mL).
